Hits are enriched below; roughly 1.8% of the tested compounds scored in any of these assays.
PERK inhibitor: block of dimerizer-induced PERK translation repression, primary screen, PERK inhibitor project, CHO PERK-DD cells, SEAP luminescence, HTS | Eukaryotic translation initiation factor 2-alpha kinase 3 (Homo sapiens), Q9NZJ5 | CHO PERK-DD fusion, SEAP luminescence translation reporter | inhibition, % at 5.6 µM | hit rate 0.17% among 220,000;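 active = inhibition above the mean inhibition of all tested compounds plus 3 SD, set separately per screening campaign, cut at about 2.9% in these data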;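 also: PERK kinase domain activated by AP20187 dimerizer at 100 nM; 0% = DMSO with dimerizer and 100% = rapamycin at 8.4 µM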
Target sequence (Q9NZJ5 whole entry, looked up, the tested form may be a part): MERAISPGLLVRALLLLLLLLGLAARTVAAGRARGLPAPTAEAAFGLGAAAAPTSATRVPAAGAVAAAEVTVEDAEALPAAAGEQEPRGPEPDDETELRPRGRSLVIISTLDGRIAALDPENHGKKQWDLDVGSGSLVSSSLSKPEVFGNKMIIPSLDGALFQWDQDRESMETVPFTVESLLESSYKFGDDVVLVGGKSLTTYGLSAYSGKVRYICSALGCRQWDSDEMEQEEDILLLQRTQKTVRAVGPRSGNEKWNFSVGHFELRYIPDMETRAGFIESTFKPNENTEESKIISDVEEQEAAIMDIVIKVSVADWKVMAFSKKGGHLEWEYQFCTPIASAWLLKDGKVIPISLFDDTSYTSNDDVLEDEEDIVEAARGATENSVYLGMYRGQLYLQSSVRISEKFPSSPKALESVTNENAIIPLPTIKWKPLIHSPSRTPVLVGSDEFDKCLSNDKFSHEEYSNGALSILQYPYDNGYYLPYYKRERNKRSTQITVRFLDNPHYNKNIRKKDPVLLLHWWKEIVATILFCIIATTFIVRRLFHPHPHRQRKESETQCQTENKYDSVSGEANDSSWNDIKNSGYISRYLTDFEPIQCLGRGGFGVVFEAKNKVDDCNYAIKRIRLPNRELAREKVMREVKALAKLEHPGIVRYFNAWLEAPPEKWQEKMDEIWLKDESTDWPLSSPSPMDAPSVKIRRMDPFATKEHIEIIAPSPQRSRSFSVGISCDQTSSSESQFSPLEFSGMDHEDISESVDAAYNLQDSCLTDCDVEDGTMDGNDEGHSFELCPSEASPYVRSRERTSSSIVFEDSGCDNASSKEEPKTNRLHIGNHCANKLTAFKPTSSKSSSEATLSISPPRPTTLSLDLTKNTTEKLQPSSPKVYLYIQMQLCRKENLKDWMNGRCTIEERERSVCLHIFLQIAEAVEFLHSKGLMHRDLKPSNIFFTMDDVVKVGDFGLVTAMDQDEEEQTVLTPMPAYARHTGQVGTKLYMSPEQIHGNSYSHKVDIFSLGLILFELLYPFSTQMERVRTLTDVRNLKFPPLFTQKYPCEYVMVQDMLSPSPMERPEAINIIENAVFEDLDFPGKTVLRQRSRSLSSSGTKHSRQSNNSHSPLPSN
STAT1 inh-1: STAT1 signaling inhibitors, primary screen, cell-based, HTS, luciferase reporter; NIH 3T3 STAT1-luciferase reporter, IFN-gamma, luminescence; inhibition, % at 5.5 µM; hit rate 0.35% among 200,000;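 active = inhibition above a set limit, the mean inhibition across all tested compounds plus 3 SD, cut at about 34% in these data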;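 also: 0% = IFN-gamma with DMSO and 100% = IFN-gamma with 300 µM nifuroxazide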
STAT3 activator: IL-6 driven STAT3 reporter potentiators, primary screen, U3A cells, luciferase, luminescence, MLSCN library; AID 871, 2007; IL-6 STAT3-luciferase reporter; 100% = signal with IL-6 EC80 alone; hit rate 0.91% among 190,000; activation (% of control), % at 5.6 µM;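 active = activation above the screen-wide mean of compound activation plus 3 SD, cut at about 130% in these data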;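 also: 0% = background luminescence of wells with medium and substrate only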
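Detection: reporter luminescence signal / Assay system: STAT1-lacking human U3A cells, STAT3 luciferase reporter / Incubation: compound pre-incubation 1 h before IL-6, then 6 h stimulation at 37 °C / Control set: IL-6-only high control / Read-out: % activation relative to IL-6 control / Probe or stimulus: Interleukin-6, 33 ng/mL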
STAT3 inh: IL-6 driven STAT3 reporter inhibitors, primary screen, U3A cells, luciferase, luminescence, MLSCN library; AID 862, 2007; inhibition, % at 5.5 µM; IL-6 STAT3-luciferase reporter; host cell line lacks STAT1; hit rate 0.89% among 190,000;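 active = inhibition above the mean inhibition across all screened compounds plus 3 SD, cut at about 44% in these data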;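 also: 0% = DMSO only wells and 100% = 100 µM nifuroxazide control wells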
STAT1 inh-2: STAT1 signaling inhibitors, confirmation, cell-based, HTS, luciferase reporter | shares compounds with STAT1 inh-1 | NIH 3T3 STAT1-luciferase reporter, IFN-gamma, luminescence | inhibition, % at 5.5 µM | hit rate 55% among 200 | AID 1263, 2008;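 active = triplicate mean inhibition exceeding the hit cutoff computed for the primary STAT1 screen, cut at about 35% in these data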;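 also: 0% = DMSO with IFN-gamma and 100% = 300 µM nifuroxazide with IFN-gamma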
NFkB inh STAT1ct: NF-kB reporter inhibitors, TNF-alpha stimulated, counter-screen for STAT1 inhibitor project, cell-based, HEK293T, luciferase luminescence; shares compounds with STAT1 inh-1; TNF-alpha induced; inhibition, % at 5.7 µM; hit rate 30% among 200; AID 1303, 2008;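 active = inhibition above the mean of solvent-only control wells plus 3 SD of those wells, cut at about 15% in these data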;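 also: 0% = DMSO with TNF-alpha and 100% = MG-132 control with TNF-alpha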
STAT3 inh STAT1c: STAT3 reporter inhibition by STAT1 hits, counter-screen for STAT1 inhibitor project, U3A cells, luciferase, luminescence, triplicate; hit rate 20% among 200; IL-6 STAT3 luciferase reporter; cells lacking STAT1; shares compounds with STAT1 inh-1; inhibition, % at 5.7 µM;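 active = inhibition above the mean of solvent-only control wells plus 3 SD, set per campaign, cut at about 25% in these data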;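 also: 0% = IL-6 plus DMSO and 100% = IL-6 plus nifuroxazide control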
* marks the source's active call; other numbers are inactive results.

What do the screens show for `O=S(=O)(CC(CN1CCCCC1)N1CCCCC1)c1ccc2ccccc2c1` (stereo not given)?
PERK inhibitor: 0; STAT1 inh-1: 35*; STAT3 activator: 104; STAT3 inh: 2; STAT1 inh-2: 15; NFkB inh STAT1ct: -3; STAT3 inh STAT1c: -50

How did CN1c2ccccc2C(O)=C(C(=S)Nc2ccc(Cl)cc2)S1(=O)=O do in these assays?
PERK inhibitor: 0; STAT1 inh-1: 9; STAT3 activator: 101; STAT3 inh: 5

What do the screens show for `COc1ccccc1N1CCN(C(=O)CN(C)S(=O)(=O)c2ccc3c(c2)c(=O)n(C)c(=O)n3C)CC1`?
PERK inhibitor: 0; STAT1 inh-1: -3; STAT3 activator: 100; STAT3 inh: 2

Results for Cc1sc(-c2ccncc2)nc1OC(=O)c1ccc(F)cc1F ?
PERK inhibitor: 0; STAT1 inh-1: 51*; STAT3 activator: 98; STAT3 inh: 4; STAT1 inh-2: 27; NFkB inh STAT1ct: 10; STAT3 inh STAT1c: 7

What do the screens show for `Cc1nc(N)nc(N)c1/C=C/C(C)(C)c1ccc(Cl)cc1`?
PERK inhibitor: 1; STAT1 inh-1: 38*; STAT3 activator: 69; STAT3 inh: 39; STAT1 inh-2: 38*; NFkB inh STAT1ct: 28*; STAT3 inh STAT1c: 40*

How did CC(C)OC(=O)c1cccnc1SCC(=O)N(C)c1ccccc1 do in these assays?
PERK inhibitor: -1; STAT1 inh-1: 6; STAT3 activator: 99; STAT3 inh: 6

Results for O=C(c1ccc2c(c1)N(Cc1ccccc1)C(=O)c1ccccc1S2)N1CCCC1 ?
PERK inhibitor: 1; STAT1 inh-1: 52*; STAT3 activator: 96; STAT3 inh: 15; STAT1 inh-2: 45*; NFkB inh STAT1ct: 10; STAT3 inh STAT1c: -52

What do the screens show for `Nc1ccc(-c2nc3c(Cl)cc(N)cc3[nH]2)cc1`?
PERK inhibitor: 0; STAT1 inh-1: 41*; STAT3 activator: 79; STAT3 inh: 26; STAT1 inh-2: 30; NFkB inh STAT1ct: 35*; STAT3 inh STAT1c: 28*

How did CC(C)C1=Nc2cccc3cccc(c23)N1 do in these assays?
PERK inhibitor: 0; STAT1 inh-1: 3; STAT3 activator: 109; STAT3 inh: -10

Results for CCN(CC)S(=O)(=O)c1ccc(N2CCOCC2)c(NC(=O)c2cc(-c3ccccn3)nc3ccccc23)c1 ?
PERK inhibitor: 0; STAT1 inh-1: 66*; STAT3 activator: 92; STAT3 inh: 17; STAT1 inh-2: 46*; NFkB inh STAT1ct: -3; STAT3 inh STAT1c: 19

Screening data from PubChem BioAssay.
